Assay results as given in ChEMBL document CHEMBL4396920, “DL5050, a Selective Agonist for the Human Constitutive Androstane Receptor” (ACS Med Chem Lett, 2019).

Tests used:
[1] = target: T1, Nuclear receptor subfamily 1 group I member 3 (Homo sapiens, UniProt Q14994); assay: Agonist activity at human CAR transfected in human HepG2 cells cotransfected with CYP2B6 incubated for 23 hrs by luciferase reported gene assay; assay type: cell-based
T1 sequence (Q14994 whole entry): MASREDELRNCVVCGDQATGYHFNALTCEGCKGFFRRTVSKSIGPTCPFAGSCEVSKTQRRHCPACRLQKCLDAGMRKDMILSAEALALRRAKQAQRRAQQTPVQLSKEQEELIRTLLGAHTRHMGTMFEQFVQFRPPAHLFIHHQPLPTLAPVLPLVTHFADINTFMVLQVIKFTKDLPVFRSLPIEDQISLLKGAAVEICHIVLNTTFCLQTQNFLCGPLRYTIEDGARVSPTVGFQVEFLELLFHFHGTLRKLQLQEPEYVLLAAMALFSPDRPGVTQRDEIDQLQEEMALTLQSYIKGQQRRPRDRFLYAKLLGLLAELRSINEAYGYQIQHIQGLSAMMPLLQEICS
In short: (§1)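 qHTS luciferase reporter assay in a double-stable HepG2-CYP2B6-hCAR line. EC50 and Emax (fold luciferase signal over vehicle/basal) derived by nonlinear regression; Emax/EC50 ratio computed from these. Mean ± SEM of at least three independent experiments in quadruplicate.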

[2] = target: T1, Nuclear receptor subfamily 1 group I member 3; assay: Ratio of Emax to EC50 for agonist activity at human CAR transfected in human HepG2 cells cotransfected with CYP2B6 by luciferase reporter gene assay; assay type: cell-based; in short: as §1
HepG2 [3] = assay: Cytotoxicity against human HepG2 cells harbouring CYP2B6-hCAR gene assessed as reduction in cell viability at >10 uM incubated for 24 hrs by cell titer-Glo cell viability assay; assay type: ADME, cell-based; conditions: hepg2, 24 h
[4] = target: T2, Nuclear receptor subfamily 1 group I member 2 (Homo sapiens, UniProt O75469); assay: Agonist activity at human PXR transfected in human HepG2 cells cotransfected with CYP3A4 incubated for 23 hrs by luciferase reporter gene assay; assay type: cell-based
T2 sequence (O75469 whole entry): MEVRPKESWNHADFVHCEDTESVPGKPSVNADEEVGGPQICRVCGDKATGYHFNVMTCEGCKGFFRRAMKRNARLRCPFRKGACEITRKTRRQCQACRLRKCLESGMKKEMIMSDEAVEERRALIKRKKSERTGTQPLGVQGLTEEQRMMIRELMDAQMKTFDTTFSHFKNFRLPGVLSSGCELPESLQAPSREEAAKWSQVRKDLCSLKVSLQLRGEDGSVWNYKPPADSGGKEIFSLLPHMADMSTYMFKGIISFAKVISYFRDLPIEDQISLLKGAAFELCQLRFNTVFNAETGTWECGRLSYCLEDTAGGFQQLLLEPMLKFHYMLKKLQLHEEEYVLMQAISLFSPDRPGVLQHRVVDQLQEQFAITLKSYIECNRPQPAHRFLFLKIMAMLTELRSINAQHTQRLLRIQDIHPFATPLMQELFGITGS

[5] = target: T2, Nuclear receptor subfamily 1 group I member 2; assay: Ratio of Emax to EC50 for agonist activity at human PXR transfected in human HepG2 cells cotransfected with CYP3A4 by luciferase reporter gene assay; assay type: cell-based
[6] = target: T1, Nuclear receptor subfamily 1 group I member 3; assay: Agonist activity at human CAR in human primary hepatocytes assessed as increase in CYP2B6 gene expression incubated for 24 hrs by RT-PCR analysis; assay type: cell-based
In short: (§2)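 Hepatocytes from human liver donor HL-#151, treated with test compound at 0.5, 1 and 5 μM or vehicle; CITCO (0.5–5 μM), PB (1 mM) and RIF (10 μM) as references. CYP2B6 and CYP3A4 mRNA measured by RT-PCR and normalized to vehicle control. Mean ± SD of three independent experiments.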

[7] = target: T2, Nuclear receptor subfamily 1 group I member 2; assay: Agonist activity at human PXR in human primary hepatocytes assessed as slight increase in CYP3A4 gene expression at 0.5 to 5 uM incubated for 24 hrs by RT-PCR analysis; assay type: cell-based; in short: as §2
HepG2 [8] = assay: Cytotoxicity against human HepG2 cells harbouring CYP2B6-hCAR gene assessed as cell viability at 92 uM incubated for 24 hrs by cell titer-Glo cell viability assay; assay type: ADME, cell-based; conditions: hepg2, 24 h
[9] = target: T1, Nuclear receptor subfamily 1 group I member 3; assay: Agonist activity at human CAR in human primary hepatocytes assessed as slight increase in CYP2B6 level at 0.5 to 5 uM incubated for 72 hrs by Western blot analysis; assay type: cell-based
In short: (§3)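 Hepatocytes from liver donor #151, given the same treatments as the mRNA study. CYP2B6 and CYP3A4 protein detected by immunoblotting; representative blots.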

[10] = target: T1, Nuclear receptor subfamily 1 group I member 3; assay: Agonist activity at human CAR in human primary hepatocytes assessed as increase in CYP2B6 level incubated for 72 hrs by Western blot analysis; assay type: cell-based; in short: as §3
[11] = target: T2, Nuclear receptor subfamily 1 group I member 2; assay: Agonist activity at human PXR in human primary hepatocytes assessed as slight increase in CYP3A4 level at 0.5 to 5 uM incubated for 72 hrs by Western blot analysis; assay type: cell-based; in short: as §3
[12] = target: T1, Nuclear receptor subfamily 1 group I member 3; assay: Agonist activity at human CAR in human primary hepatocytes assessed as increase in CYP2B6 gene expression at 1 mM incubated for 24 hrs by RT-PCR analysis; assay type: cell-based; conditions: 1000 µM
In short: (§4)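 Human primary hepatocytes from liver donor HL-#151 were treated with compound at 0.5, 1 or 5 μM, phenobarbital (1 mM), rifampicin (10 μM) or vehicle. CYP2B6 and CYP3A4 mRNA was measured by RT-PCR and normalized against vehicle control. Results are mean ± SD of three independent experiments.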

[13] = target: T2, Nuclear receptor subfamily 1 group I member 2; assay: Agonist activity at human PXR in human primary hepatocytes assessed as increase in CYP3A4 gene expression at 1 mM incubated for 24 hrs by RT-PCR analysis; assay type: cell-based; conditions: 1000 µM; in short: as §4
[14] = target: T1, Nuclear receptor subfamily 1 group I member 3; assay: Agonist activity at human CAR in human primary hepatocytes assessed as increase in CYP2B6 gene expression at 0.5 to 5 uM incubated for 24 hrs by RT-PCR analysis; assay type: cell-based; in short: as §2

| Compound | EC50 ([1]; read-out: EC50) [nM] | Ratio [2] | Activity (HepG2 [3]) | also measured |
| --- | --- | --- | --- | --- |
| FC(F)(F)c1ccc(-c2nc3sccn3c2/C=N/OCc2ccc(Cl)c(Cl)c2)cc1 | 880 | 2.6 | Toxic |  |
| Clc1ccc(CO/N=C/c2c(-c3ccccc3)nc3sccn23)cc1Cl | 580 | 4 | Toxic |  |
| Clc1ccc(CO/N=C/c2c(-c3ccc(-c4ccccc4)cc3)nc3sccn23)cc1Cl |  |  | Toxic | EC50 ([1]; hepg2): Not Active; EC50 [4]: 57000 nM; Ratio [5]: 0.06 |
| Clc1ccc(CO/N=C/c2c(-c3ccc(C4CCCCC4)cc3)nc3sccn23)cc1Cl | > 100000 | < 0.03 | Toxic |  |
| COc1ccc(CO/N=C/c2c(-c3ccc4ccccc4c3)nc3occn23)cc1 | 4400 | 0.75 | Toxic |  |
| Clc1ccc(-c2nc3occn3c2/C=N/OCc2ccc(Cl)c(Cl)c2)cc1 | 410 | 10 |  | EC50 [4]: 1300 nM; Ratio [5]: 1.3; Activity [6]: Dose-dependent effect; Activity [7]: Active; Activity (HepG2 [8]): Non-Toxic; Activity [9]: Active |
| CC1(C)CCC(C)(C)c2cc(-c3nc4sccn4c3/C=N/OCc3ccc(Cl)c(Cl)c3)ccc21 |  |  | Toxic | EC50 ([1]; hepg2): Not Active; EC50 [4]: 3600 nM; Ratio [5]: 0.64 |
| Fc1c(F)c(F)c(CO/N=C/c2c(-c3ccc4ccccc4c3)nc3occn23)c(F)c1F | 1700 | 1.8 | Toxic |  |
| CC(C)c1ccc(-c2nc3sccn3c2/C=N/OCc2ccc(Cl)c(Cl)c2)cc1 | 590 | 5.1 | Toxic |  |
| Clc1ccccc1CO/N=C/c1c(-c2ccc3ccccc3c2)nc2occn12 | 1100 | 3.5 | Toxic |  |
| Clc1ccc(CO/N=C/c2c(-c3ccc4ccccc4c3)nc3sccn23)cc1Cl | 380 | 6.1 | Toxic |  |
| C(=N\OCc1ccccc1)/c1c(-c2ccc3ccccc3c2)nc2occn12 | 840 | 5.2 |  | EC50 [4]: 7300 nM; Ratio [5]: 1; Activity (HepG2 [8]): Non-Toxic |
| Clc1ccc(CO/N=C/c2c(-c3ccc4ccccc4c3)nc3occn23)cc1 | 990 | 4.2 | Toxic |  |
| N#Cc1ccc(-c2nc3sccn3c2/C=N/OCc2ccc(Cl)c(Cl)c2)cc1 | 3400 | 0.65 | Toxic |  |
| Clc1ccc(CO/N=C/c2c(-c3ccc4ccccc4c3)nc3occn23)c(Cl)c1 | 1500 | 2.3 | Toxic |  |
| C(=N\OC1Cc2ccccc2C1)/c1c(-c2ccc3ccccc3c2)nc2occn12 | 980 | 3.8 | Toxic |  |
| CC(C)(C)c1ccc(-c2nc3sccn3c2/C=N/OCc2ccc(Cl)c(Cl)c2)cc1 | 2400 | 0.83 | Toxic |  |
| Clc1ccc(CO/N=C/c2c(-c3ccc(Br)cc3)nc3sccn23)cc1Cl | 480 | 5 | Toxic |  |
| Clc1cccc(-c2nc3sccn3c2/C=N/OCc2ccc(Cl)c(Cl)c2)c1 | 1100 | 2.1 | Toxic |  |
| CCc1nc2sccn2c1/C=N/OCc1ccc(Cl)c(Cl)c1 | 2600 | 1.4 | Toxic |  |
| Clc1ccc(CO/N=C/c2c(-c3cccc4ccccc34)nc3sccn23)cc1Cl | 940 | 2.3 | Toxic |  |
| FC(F)(F)c1ccc(CO/N=C/c2c(-c3ccc4ccccc4c3)nc3occn23)cc1 | 470 | 6 |  | EC50 [4]: 2000 nM; Ratio [5]: 0.85; Activity (HepG2 [8]): Non-Toxic |
| Clc1ccc(CO/N=C/c2c(-c3ccc4ccccc4c3)nc3occn23)cc1Cl | 370 | 10 |  | EC50 [4]: 5900 nM; Ratio [5]: 0.37; Activity [6]: Dose-dependent effect; Activity [7]: Active; Activity [10]: Dose-dependent effect; Activity [11]: Active; Activity (HepG2 [8]): Non-Toxic |
| CC(C)(C)c1ccc(CO/N=C/c2c(-c3ccc4ccccc4c3)nc3occn23)cc1 | 7900 | 0.29 | Toxic |  |
| Fc1ccc(-c2nc3sccn3c2/C=N/OCc2ccc(Cl)c(Cl)c2)cc1 | 670 | 3.9 | Toxic |  |
| COc1ccc(-c2nc3sccn3c2/C=N/OCc2ccc(Cl)c(Cl)c2)cc1 | 490 | 4.9 | Toxic |  |
| C(=N\OCc1ccc(Oc2ccccc2)cc1)/c1c(-c2ccc3ccccc3c2)nc2occn12 |  |  | Toxic | EC50 ([1]; hepg2): Not Active; EC50 [4]: 1100 nM; Ratio [5]: 1.6 |
| Cc1ccc(-c2nc3sccn3c2/C=N/OCc2ccc(Cl)c(Cl)c2)cc1 | 490 | 5.5 | Toxic |  |
| CCC1(c2ccccc2)C(=O)NC(=O)NC1=O [PHENOBARBITAL] |  |  |  | Activity [12]: Active; Activity [13]: Active |
| Clc1ccc(-c2nc3sccn3c2/C=N/OCc2ccc(Cl)c(Cl)c2)cc1 |  |  | Toxic | EC50 [4]: 990 nM; Activity [14]: Active |
